Assay results as given in article PMC3764597 (Carbohydrate research, 2013).
“And” between values parts separate entries of the source, which are not always exact repeats. Equal values may be shown once. “Also recorded” adds a separate entry of the source. Read-outs that look alike come from different tables or passages of the source.

Tests used:
[1] = cited from earlier work; for collapse pressure: room temperature; for "lift-off" temperature: linear alkanoic acids
[2] = MTS cytotoxicity assay in Hs27 cells; assay type: cell-based, human; conditions: human, Hs27 cells (foreskin fibroblasts)
Outline: (§1)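 Cells kept in DMEM with 10% heat-inactivated newborn calf serum plus penicillin/streptomycin/amphotericin B at 37 °C, 5% CO₂. Seeded 5,000 per well. Compound in DMSO added at 1–1000 μM for 18 h, then MTS for 2 h. A490 read with A650 reference, medium+MTS background subtracted. Viability given as % of DMSO-treated cells, triplicates. CC₅₀ by linear regression of the two points bracketing 50%.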

[3] = MTS cytotoxicity assay in Jurkat cells; assay type: cell-based, human; conditions: human, Jurkat cells (acute leukemia T lymphocytes)
Outline: (§2)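 Jurkat cells kept in RPMI with 10% heat-inactivated FBS plus antibiotics at 37 °C, 5% CO₂. Seeded 25,000 per well. Compound in DMSO at 1–1000 μM for 16 h, then MTS for 4 h. A490 read with A650 reference, background-corrected. Viability normalized to DMSO controls, triplicates. CC₅₀ from regression line through the two viabilities nearest 50%.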

[4] = Differential scanning calorimetry; assay type: physicochemical; conditions: DSC; for Transition temperature: 25 to 200 °C, 2.5 °C/min; for Enthalpy: phase transition, from integration of the thermograms
Outline: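 Dry surfactant (1.0–1.5 mg) sealed in hermetic aluminum pans against an empty sealed-pan reference. Instrument calibrated with indium for temperature and enthalpy. Scanned 25–200 °C at 2.5 °C/min. Transition enthalpies obtained by integrating the thermograms.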

[5] = MTS cytotoxicity assay in HaCaT cells; assay type: cell-based, human; conditions: human, HaCaT cells (spontaneously immortalized keratinocytes)
Outline: as §1

[6] = tested on: HaCaT, Hs27 and Jurkat cells; experiment: MTS cytotoxicity assay, statements summarised over the cell lines; assay type: cell-based; conditions: for toxicity (MTS assay), in words: all three cell lines (HaCaT, Hs27, Jurkat), concentrations 1 to 1000 μM
Jurkat cells = experiment: Apoptosis/necrosis assay, annexin V-FITC staining and flow cytometry; assay type: cell-based; conditions: 20 h incubation, compounds added at their CC50
[7] = Langmuir monolayer compression isotherms at the air-water interface; assay type: physicochemical; conditions: for formation of stable monolayers at the air-water interface: 14 °C, 150 mM NaCl / 1.5 mM CaCl2 subphase; for "lift-off" temperature: πtrans versus temperature extrapolated to zero surface pressure
Outline: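 Subphase was 150 mM NaCl plus 1.5 mM CaCl₂ in purified water (pH 7.0), held at set temperatures by circulating bath, with impurities vacuumed off. Spread 50 μL of 1.662 mM surfactant in dichloromethane:methanol 9:1, let solvent evaporate, then compressed symmetrically at 10 mm/min (7.5 cm²/min). Wilhelmy platinum plate. Limiting area by extrapolating linear condensed region to zero pressure. Three independent runs.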

human Hs27 fibroblasts [8] = experiment: MTS cytotoxicity assay in Hs27 cells; assay type: cell-based; conditions: Hs27 cells, 18 h treatment then 2 h MTS, 1 to 1000 μM
Outline: as §1

[9] = tested on: Jurkat human T-cell lymphoblastic leukemia cells; experiment: MTS cytotoxicity assay in Jurkat cells; assay type: cell-based; conditions: Jurkat cells, 16 h treatment then 4 h MTS, 1 to 1000 μM
Outline: as §2

[10] = tested on: Spontaneously immortalized human keratinocytes (HaCaT); experiment: MTS cytotoxicity assay in HaCaT cells; assay type: cell-based; conditions: HaCaT cells, 18 h treatment then 2 h MTS, 1 to 1000 μM
Outline: as §1

human Hs27 fibroblasts [11] = conditions: Hs27 cells, value of the previous study; cited from earlier work
[12] = tested on: Jurkat human T-cell lymphoblastic leukemia cells; conditions: value of the previous study; cited from earlier work
[13] = tested on: Spontaneously immortalized human keratinocytes (HaCaT); conditions: HaCaT cells, value of the previous study; cited from earlier work
[14] = insoluble monolayers at the air-water interface

6-O-stearoyl galactopyranoside
limiting molecular area [1, 14]: 32 Å^2
collapse pressure [1]: 66 mN/m

6-O-stearoyl glucopyranoside
limiting molecular area [1, 14]: 44 Å^2
collapse pressure [1]: 43 mN/m

CCCCCCn1cc(CO[C@@H]2OC[C@@H](O)[C@H](O)[C@H]2O)nn1 [Compound 5a, (1-Hexyl-1H-1,2,3-triazol-4-yl)methyl β-D-xylopyranoside]
CC50 at 18 h [2]: > 1000 µM
CC50 at 16 h [3]: > 1000 µM
Transition temperature [4]: 120.1 ± 0.8 °C
Enthalpy [4]: 6.45 ± 0.96 kcal/mol
CC50 at 18 h [5]: > 1000 µM
toxicity (MTS assay), in words [6]: not toxic

CCCCCCCCn1cc(CO[C@@H]2OC[C@@H](O)[C@H](O)[C@H]2O)nn1 [Compound 5b, (1-Octyl-1H-1,2,3-triazol-4-yl)methyl β-D-xylopyranoside]
CC50 at 18 h [2]: 694 ± 3 µM
CC50 at 16 h [3]: 580 ± 60 µM
Transition temperature [4]: 126.9 ± 0.8 °C
Enthalpy [4]: 7.41 ± 1.2 kcal/mol
mode of cell death (viable, apoptotic, necrotic cells) (Jurkat cells): comparable with the positive controls for apoptosis
CC50 at 18 h [5]: 890 ± 50 µM

CCCCCCCCCCn1cc(CO[C@@H]2OC[C@@H](O)[C@H](O)[C@H]2O)nn1 [Compound 5c, (1-Decyl-1H-1,2,3-triazol-4-yl)methyl β-D-xylopyranoside]
CC50 at 18 h [2]: 180 ± 50 µM
CC50 at 16 h [3]: 77 ± 9 µM
Transition temperature [4]: 133.6 ± 0.1 °C
Enthalpy [4]: 9.32 ± 0.48 kcal/mol
CC50 at 18 h [5]: 120 ± 30 µM
fold more toxic than 5b ([6]; in both Jurkat and HaCaT cells, from CC50 values): approximately 8 fold

CCCCCCCCCCCCn1cc(CO[C@@H]2OC[C@@H](O)[C@H](O)[C@H]2O)nn1 [Compound 5d, (1-Dodecyl-1H-1,2,3-triazol-4-yl)methyl β-D-xylopyranoside]
CC50 at 18 h [2]: > 1000 µM
CC50 at 16 h [3]: 26 ± 3 µM
Transition temperature [4]: 130.1 ± 0.2 °C
Enthalpy [4]: 8.13 ± 0.48 kcal/mol
CC50 at 18 h [5]: > 1000 µM

CCCCCCCCCCCCCCn1cc(CO[C@@H]2OC[C@@H](O)[C@H](O)[C@H]2O)nn1 [Compound 5e, (1-Tetradecyl-1H-1,2,3-triazol-4-yl)methyl β-D-xylopyranoside]
CC50 at 18 h [2]: > 1000 µM
CC50 at 16 h [3]: > 1000 µM
Transition temperature [4]: 134.7 ± 0.4 °C
Enthalpy [4]: 9.8 ± 0.24 kcal/mol
CC50 at 18 h [5]: > 1000 µM
formation of stable monolayers at the air-water interface [7]: formed stable monolayers
Atrans: mean molecular area at phase transition ([7]; subphase 14 °C): 68 Å^2/molecule and 68.5 ± 0.9 Å^2/molecule
π max: maximum surface pressure (collapse pressure) ([7]; subphase 14 °C): 64.1 ± 0.5 mN/m
π trans: surface pressure at phase transition ([7]; subphase 14 °C): 5.6 mN/m and 5.6 ± 0.2 mN/m
Atrans: mean molecular area at phase transition ([7]; subphase 17 °C): 53.6 ± 0.9 Å^2/molecule
π max: maximum surface pressure (collapse pressure) ([7]; subphase 17 °C): 62.4 ± 1.4 mN/m
π trans: surface pressure at phase transition ([7]; subphase 17 °C): 11.3 ± 0.2 mN/m
Atrans: mean molecular area at phase transition ([7]; subphase 22 °C): 47.5 ± 0.2 Å^2/molecule
π max: maximum surface pressure (collapse pressure) ([7]; subphase 22 °C): 59.4 ± 0.6 mN/m
π trans: surface pressure at phase transition ([7]; subphase 22 °C): 15.0 ± 0.1 mN/m
Atrans: mean molecular area at phase transition ([7]; subphase 26 °C): 42.1 ± 0.7 Å^2/molecule
π max: maximum surface pressure (collapse pressure) ([7]; subphase 26 °C): 53.0 ± 2.0 mN/m
π trans: surface pressure at phase transition ([7]; subphase 26 °C): 20.9 ± 0.2 mN/m
Atrans: mean molecular area at phase transition ([7]; subphase 30 °C): 38 Å^2/molecule and 38.0 ± 1.2 Å^2/molecule
π max: maximum surface pressure (collapse pressure) ([7]; subphase 30 °C): 47.0 ± 3.0 mN/m
π trans: surface pressure at phase transition ([7]; subphase 30 °C): 26 mN/m and 27.0 ± 0.5 mN/m
"lift-off" temperature [7]: 9.2 °C
toxicity (MTS assay), in words [6]: not toxic

CCCCCCCCCCCCCCCCn1cc(CO[C@@H]2OC[C@@H](O)[C@H](O)[C@H]2O)nn1 [Compound 5f, (1-Hexadecyl-1H-1,2,3-triazol-4-yl)methyl β-D-xylopyranoside]
CC50 at 18 h [2]: > 1000 µM
CC50 at 16 h [3]: > 1000 µM
Transition temperature [4]: 134.9 ± 0.1 °C
Enthalpy [4]: 10.5 ± 0.48 kcal/mol
CC50 at 18 h [5]: > 1000 µM
formation of stable monolayers at the air-water interface [7]: formed stable monolayers
Atrans: mean molecular area at phase transition ([7]; subphase 22 °C): 84.0 ± 2.0 Å^2/molecule
π max: maximum surface pressure (collapse pressure) ([7]; subphase 22 °C): 64.0 ± 3.0 mN/m
π trans: surface pressure at phase transition ([7]; subphase 22 °C): 1.6 ± 0.2 mN/m
Atrans: mean molecular area at phase transition ([7]; subphase 26 °C): 70.0 ± 2.0 Å^2/molecule
π max: maximum surface pressure (collapse pressure) ([7]; subphase 26 °C): 58.6 ± 0.8 mN/m
π trans: surface pressure at phase transition ([7]; subphase 26 °C): 6.8 ± 0.1 mN/m
Atrans: mean molecular area at phase transition ([7]; subphase 30 °C): 65.0 ± 2.0 Å^2/molecule
π max: maximum surface pressure (collapse pressure) ([7]; subphase 30 °C): 53.6 ± 1.0 mN/m
π trans: surface pressure at phase transition ([7]; subphase 30 °C): 9.9 ± 0.1 mN/m
Atrans: mean molecular area at phase transition ([7]; subphase 33 °C): 61.0 ± 2.0 Å^2/molecule
π max: maximum surface pressure (collapse pressure) ([7]; subphase 33 °C): 51.6 ± 0.4 mN/m
π trans: surface pressure at phase transition ([7]; subphase 33 °C): 11.6 ± 0.3 mN/m
Atrans: mean molecular area at phase transition ([7]; subphase 37 °C): 51 Å^2/molecule and 51.2 ± 0.9 Å^2/molecule
π max: maximum surface pressure (collapse pressure) ([7]; subphase 37 °C): 48.0 ± 2.0 mN/m
π trans: surface pressure at phase transition ([7]; subphase 37 °C): 18 mN/m and 18.4 ± 0.4 mN/m
"lift-off" temperature [7]: 20.2 °C
toxicity (MTS assay), in words [6]: not toxic

O[C@@H]1[C@@H](O)[C@H](OCc2cn(CCC(F)(F)C(F)(F)C(F)(F)C(F)(F)C(F)(F)C(F)(F)F)nn2)OC[C@H]1O [Compound 5g, (1-(3,3,4,4,5,5,6,6,7,7,8,8,8-Tridecafluorooctyl)-1H-1,2,3-triazol-4-yl)methyl β-D-xylopyranoside]
CC50 at 18 h [2]: > 1000 µM
CC50 at 16 h [3]: > 1000 µM
Transition temperature [4]: 158 °C and 158.8 ± 0.2 °C
Enthalpy [4]: 10.8 ± 0.24 kcal/mol
CC50 at 18 h [5]: > 1000 µM
toxicity (MTS assay), in words [6]: not toxic; also recorded: no measurable inhibition of cell viability

CCCCCCCCCCCCCCCC(=O)O [hexadecanoic acid]
"lift-off" temperature [1]: ~26 °C

CCCCCCCCCCCCCC(=O)O [tetradecanoic acid]
"lift-off" temperature [1]: approximately 7 °C

CCCCCCCCS[C@@H]1O[C@H](CO)[C@@H](O)[C@H](O)[C@H]1O [β-OTG, β-octyl thioglucopyranoside, reference compound]
CC50 (human Hs27 fibroblasts [8]): 380 ± 30 µM
CC50 [9]: 310 ± 40 µM
CC50 [10]: 490 ± 60 µM

CCCCCCCCO[C@@H]1OC[C@@H](O)[C@H](O)[C@H]1O [β-OXP, β-octyl xylopyranoside]
CC50 (human Hs27 fibroblasts [11]): 760 ± 50 µM
CC50 [12]: 460 ± 13 µM
CC50 [13]: 850 ± 30 µM

n-nonyl glucosamine
limiting molecular area ([1]; 25 °C): 46 Å^2/molecule

n-octyl glucosamine
limiting molecular area ([1]; 25 °C): 48 Å^2/molecule
